The values below come from ChEMBL document CHEMBL1125274, “Persistent binding of fatty acyl derivatives of naltrexamine to opioid receptors” (J Med Chem, 1991).

The target of test [1] is T1, Opioid receptor (Mus musculus) (UniProt P42866+P32300+P33534). The test can be described thus: (§1) Inhibition of [3H]dihydromorphine binding to mouse brain membranes as percentage of Opioid receptor occupancy.
The target of test [2] is T1, Opioid receptor (Mus musculus). The test can be described thus: Binding to mouse brain membranes expressed as percentage of Opioid receptors occupancy determined from difference in specific binding of [3H]dihydromorphine obtained prewashed. The conditions noted are these: Membrane. A digest of the protocol:
(§2)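 Applies to membranes washed before ligand exposure. Mouse brain membranes in Hepes buffer pH 7.4 are incubated with ligand for 30 min at 25 °C. Occupancy is taken from the reduction in specific binding of [3H]dihydromorphine (2 nM final, 20 min at 25 °C; nonspecific binding with 1 µM naltrexone) versus a ligand-free control. Mean ± SD of triplicates.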

The target is the same in test [3]. The test can be described thus: Binding to mouse brain membranes expressed as percentage of Opioid receptors occupancy determined from difference in specific binding of [3H]dihydromorphine obtained after 10 wash procedures. The conditions noted are these: Membrane. A digest of the protocol: (§3)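 Male mouse brain (minus cerebellum) membranes in pH 7.4 Hepes buffer are exposed to ligand for 30 min at 25 °C, then centrifuged and washed 10 times (resuspended in Hepes, 10 min at 37 °C, recentrifuged). Pellets are labelled with 2 nM final [3H]dihydromorphine for 20 min at 25 °C; 1 µM naltrexone defines nonspecific binding. Occupancy is the loss of specific binding versus a ligand-free control treated identically, counted by scintillation. Mean ± SD of triplicates.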

Test [4] has the same target. The test is described as §1. This is another data set of the same source.
For test [5] the target is unchanged. The test can be described thus: Binding to mouse brain membranes expressed as percentage of receptor occupancy determined from difference in specific binding of [3H]dihydromorphine obtained after 3 wash procedures. Conditions: Membrane. A digest of the protocol: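 Mouse forebrain membranes in Hepes buffer, pH 7.4, are incubated with ligand for 30 min at 25 °C, then given 3 wash cycles, each a 10 min resuspension at 37 °C followed by centrifugation. Residual occupancy is measured with 2 nM [3H]dihydromorphine (20 min, 25 °C; nonspecific binding with 1 µM naltrexone) as the drop in specific binding relative to a washed control without ligand. Mean ± SD, triplicate.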

The target is the same in test [6]. The test can be described thus: Binding to mouse brain membranes expressed as percentage of receptor occupancy determined from difference in specific binding of [3H]dihydromorphine obtained prewashed. Conditions: Membrane. In short, it runs like this: as §2
The target is the same in test [7]. The test can be described thus: Binding to mouse brain membranes expressed as percentage of receptor occupancy determined from difference in specific binding of [3H]dihydromorphine obtained after 5 wash procedures. The conditions noted are these: Membrane. A digest of the protocol: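 Ligand pretreatment of male mouse brain membranes runs 30 min at 25 °C, followed by 5 washes in Hepes buffer pH 7.4 (10 min at 37 °C each, then recentrifuged). Specific binding of 2 nM [3H]dihydromorphine (20 min at 25 °C, minus binding with 1 µM naltrexone) is compared with an identically washed ligand-free control to give percent occupancy. Triplicate, mean ± SD.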

The target is the same in test [8]. The test is described as follows: Binding to mouse brain membranes expressed as percentage of receptor occupancy determined from difference in specific binding of [3H]dihydromorphine obtained after 10 wash procedures. The conditions noted are these: Membrane. In short, it runs like this: as §3

T1 sequence (P32300 whole entry, looked up): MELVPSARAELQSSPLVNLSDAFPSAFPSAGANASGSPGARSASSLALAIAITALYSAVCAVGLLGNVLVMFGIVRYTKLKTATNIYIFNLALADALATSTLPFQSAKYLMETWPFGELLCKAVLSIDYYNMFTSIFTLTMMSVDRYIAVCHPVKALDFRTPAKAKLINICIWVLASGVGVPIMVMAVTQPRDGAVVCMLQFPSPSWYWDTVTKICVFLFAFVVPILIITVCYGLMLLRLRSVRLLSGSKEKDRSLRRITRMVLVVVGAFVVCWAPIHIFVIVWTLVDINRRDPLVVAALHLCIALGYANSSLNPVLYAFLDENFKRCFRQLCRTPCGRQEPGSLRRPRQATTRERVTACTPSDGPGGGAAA
T1 sequence (P33534 whole entry, looked up): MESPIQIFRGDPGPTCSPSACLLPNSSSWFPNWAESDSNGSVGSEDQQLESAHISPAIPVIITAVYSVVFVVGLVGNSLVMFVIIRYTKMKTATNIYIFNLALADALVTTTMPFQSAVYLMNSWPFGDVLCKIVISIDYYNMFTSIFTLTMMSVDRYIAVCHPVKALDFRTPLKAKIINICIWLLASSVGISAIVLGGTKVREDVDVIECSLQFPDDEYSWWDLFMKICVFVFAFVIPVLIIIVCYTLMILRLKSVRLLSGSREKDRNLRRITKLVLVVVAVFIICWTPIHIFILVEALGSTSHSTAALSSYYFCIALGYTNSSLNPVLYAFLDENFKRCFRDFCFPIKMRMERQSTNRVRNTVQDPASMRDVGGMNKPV
T1 sequence (P42866 whole entry, looked up): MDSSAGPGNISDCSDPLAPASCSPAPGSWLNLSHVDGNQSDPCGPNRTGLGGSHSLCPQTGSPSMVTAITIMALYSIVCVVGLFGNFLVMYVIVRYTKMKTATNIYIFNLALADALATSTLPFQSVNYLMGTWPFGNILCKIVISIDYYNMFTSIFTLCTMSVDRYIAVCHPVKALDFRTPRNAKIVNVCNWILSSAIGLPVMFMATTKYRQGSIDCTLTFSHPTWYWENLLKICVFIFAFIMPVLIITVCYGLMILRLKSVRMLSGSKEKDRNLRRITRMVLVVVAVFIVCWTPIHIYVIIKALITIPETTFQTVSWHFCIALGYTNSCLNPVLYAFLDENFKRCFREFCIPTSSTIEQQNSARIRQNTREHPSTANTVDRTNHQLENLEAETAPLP

For `CCCCCCCCCCCCCCCCCC(=O)N[C@@H]1CC[C@@]2(O)[C@H]3Cc4ccc(O)c5c4[C@@]2(CCN3CC2CC2)[C@H]1O5`, the Receptor occupancy in test [1] worked out at 48%; in test [2] it was 34%; in test [3], 2%; in test [4], 89%.
On the same counts, the results for `CCCCCCCCCCCCCCCC(=O)N[C@@H]1CC[C@@]2(O)[C@H]3Cc4ccc(O)c5c4[C@@]2(CCN3CC2CC2)[C@H]1O5` are 58%, 38%, 2% and 93%.
As for `CC/C=C/C/C=C/C/C=C/CCCCCCCC(=O)N[C@H]1CC[C@@]2(O)[C@H]3Cc4ccc(O)c5c4[C@@]2(CCN3CC2CC2)[C@H]1O5`, the Receptor occupancy was 89% in test [1], 69% in test [2], 84% in test [3] and 94% in test [4].
In the case of `CC(=O)N[C@H]1CC[C@@]2(O)[C@H]3Cc4ccc(O)c5c4[C@@]2(CCN3CC2CC2)[C@H]1O5`, the Receptor occupancy in test [5] is 2%.
In the case of `CC/C=C/C/C=C/C/C=C/CCCCCCCC(=O)NN[C@@H]1CC[C@@]2(O)[C@H]3Cc4ccc(O)c5c4[C@@]2(CCN3CC2CC2)[C@H]1O5`, the Receptor occupancy in test [1] came to 46%; in test [3], 38%; in test [4], 93%.
On to `CCCCCCCCCCCCCCCC(=O)NN[C@@H]1CC[C@@]2(O)[C@H]3Cc4ccc(O)c5c4[C@@]2(CCN3CC2CC2)[C@H]1O5`, for which the Receptor occupancy worked out at 2% in test [1] and 33% in test [4].
Take `CCCCC/C=C/C/C=C/CCCCCCCC(=O)N[C@@H]1CC[C@@]2(O)[C@H]3Cc4ccc(O)c5c4[C@@]2(CCN3CC2CC2)[C@H]1O5`: the Receptor occupancy in test [1] amounted to 96%; in test [2], 84%; in test [3] it was 53%; in test [4], 94%.
On the same counts, the results for `CCCCCCCCCCCCCCCCCC(=O)N[C@H]1CC[C@@]2(O)[C@H]3Cc4ccc(O)c5c4[C@@]2(CCN3CC2CC2)[C@H]1O5` are 42%, 18%, 6% and 77%.
`CCCCCCCCCCCCCCCC(=O)N[C@H]1CC[C@@]2(O)[C@H]3Cc4ccc(O)c5c4[C@@]2(CCN3CC2CC2)[C@H]1O5`: the Receptor occupancy in test [6] was 24%; in test [5], 85%; in test [7], 35%; in test [8], 3%.
Turning to `CC(=O)N[C@@H]1CC[C@@]2(O)[C@H]3Cc4ccc(O)c5c4[C@@]2(CCN3CC2CC2)[C@H]1O5`, the Receptor occupancy in test [5] was determined as 4%.
On to `CCCCCCCC/C=C/CCCCCCCC(=O)N[C@@H]1CC[C@@]2(O)[C@H]3Cc4ccc(O)c5c4[C@@]2(CCN3CC2CC2)[C@H]1O5`, for which the Receptor occupancy in test [1] was 93%; in test [2], 64%; in test [3], 32%; in test [4] it was 95%.
Taken in the same sequence, the figures for `CCCCCCCC/C=C/CCCCCCCC(=O)N[C@H]1CC[C@@]2(O)[C@H]3Cc4ccc(O)c5c4[C@@]2(CCN3CC2CC2)[C@H]1O5` were 54%, 42%, 21% and 98%.
Take `Oc1ccc2c3c1O[C@H]1/C(=N\N=C4/CC[C@@]5(O)[C@H]6Cc7ccc(O)c8c7[C@@]5(CCN6CC5CC5)[C@H]4O8)CC[C@@]4(O)[C@@H](C2)N(CC2CC2)CC[C@]314`: the Receptor occupancy in test [5] is 35%; in test [7] it was -1%; in test [8] it was 2%.
Regarding `CC/C=C/C/C=C/C/C=C/CCCCCCCC(=O)N[C@@H]1CC[C@@]2(O)[C@H]3Cc4ccc(O)c5c4[C@@]2(CCN3CC2CC2)[C@H]1O5`, the Receptor occupancy in test [1] turned out to be 95%; in test [2], 85%; in test [3], 86%; in test [4], 92%.
As for `CCCCCCCCCCCCCCCCCC(=O)NN[C@@H]1CC[C@@]2(O)[C@H]3Cc4ccc(O)c5c4[C@@]2(CCN3CC2CC2)[C@H]1O5`, the Receptor occupancy worked out at 4% in test [1] and 38% in test [4].
Take `CCCCC/C=C/C/C=C/CCCCCCCC(=O)N[C@H]1CC[C@@]2(O)[C@H]3Cc4ccc(O)c5c4[C@@]2(CCN3CC2CC2)[C@H]1O5`: the Receptor occupancy in test [1] was 93%; in test [2] it was 73%; in test [3], 46%; in test [4] it was 93%.
